Bioassay records from PubChem BioAssay.
PMI activator = activators of human phosphomannose isomerase. P34949. purified human PMI, coupled resazurin fluorescence, 20 min; active compounds read high; 1 = vehicle control, 0 substrate-free wells. activation factor at 20 µM. hit rate 0.005% among 190,000;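 active = activation factor of 2 or more at 20 µM, relative to plate controls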
PMI act hi M6P = increases human PMI activity with near-saturating mannose 6-phosphate; activation factor at 20 µM; hit rate 0.34% among 190,000; coupled PMI enzyme assay, resazurin fluorescence, 20 min; active compounds read high; 1 = untreated enzyme, 0 = substrate-free blank;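 active = activation factor of 2 or more at 20 µM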
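Test system: human PMI in coupled enzyme assay; Input: PMI at 15 ng/mL final; Medium: HEPES buffer, pH 7.4; Schedule: 20 min incubation at room temperature; Technique: resorufin fluorescence at Ex 544/Em 590 nm; Compound: 20 µM single dose; Probe or stimulus: Near-saturating mannose-6-phosphate, 1.0 mM.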
Diaphorase inh = diaphorase inhibition or chemical oxidation counter-screen. diaphorase resazurin-to-resorufin fluorescence, NADH, 16 min; bacterial (C. kluyveri) enzyme, not human. inhibition, % at 20 µM. hit rate 0.69% among 190,000. AID 1217;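 active = primary screen inhibition at 20 µM above a set limit, cut at about 50% in these data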;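 note: plate controls were DMSO with full reaction for no effect and wells lacking NADH for full effect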
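Assay system: diaphorase enzyme from Clostridium kluyveri; Input: enzyme working solution with 0.14 U/mL diaphorase; Timing: 16 min at room temperature; Technique: resorufin fluorescence, excitation 544 nm, emission 590 nm; Benchmarks: positive control minus NADH, DMSO neutral control.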
Diaphorase act = activates diaphorase or chemically reduces, flagging diaphorase assay artifacts; Diaphorase/resazurin coupled assay, resorufin fluorescence, 16 min; active compounds read high; 1 = vehicle wells, 0 = NADH-free wells; activation factor at 20 µM; hit rate 0.005% among 190,000; AID 1229;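 active = diaphorase activity raised at least twofold by the compound at 20 µM; inactive = activation factor below 2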
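Test system: Clostridium kluyveri diaphorase, purified enzyme. Buffer or medium: 50 mM HEPES pH 7.4 buffer plus MgCl2 and Tween 20. Also added: 0.114 mM NADH and 0.1 mM resazurin, final amounts. Dosing: compound 20 µM once, DMSO 1%. Schedule: 16 min enzyme reaction, ambient temperature. Detection: fluorescence of resorufin, 544 nm excitation, 590 nm emission.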
G6PDH counter = counter-screen for G6PDH assay hits: L. mesenteroides G6PDH inhibition; Purified L. mesenteroides G6PDH, diaphorase/resazurin coupled fluorescence, 45 min; inhibition, % at 5 µM; hit rate 0.12% among 200,000; AID 1020; in the data active = inhibition above about 50%
ROMK primary = modulators of human ROMK potassium channel; Tet-inducible ROMK, thallium flux fluorescence; actives lie on both sides; B-score at 10 µM; hit rate 2% among 130,000; AID 1918; P48048;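 active = signal ratio slope over the read window, or its plate-corrected B-score, at least 3 SD from the plate mean, either direction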;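 note: B-score of the F/F0 ratio slope over 7 to 12 s after thallium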
Target sequence (P48048 whole entry, looked up): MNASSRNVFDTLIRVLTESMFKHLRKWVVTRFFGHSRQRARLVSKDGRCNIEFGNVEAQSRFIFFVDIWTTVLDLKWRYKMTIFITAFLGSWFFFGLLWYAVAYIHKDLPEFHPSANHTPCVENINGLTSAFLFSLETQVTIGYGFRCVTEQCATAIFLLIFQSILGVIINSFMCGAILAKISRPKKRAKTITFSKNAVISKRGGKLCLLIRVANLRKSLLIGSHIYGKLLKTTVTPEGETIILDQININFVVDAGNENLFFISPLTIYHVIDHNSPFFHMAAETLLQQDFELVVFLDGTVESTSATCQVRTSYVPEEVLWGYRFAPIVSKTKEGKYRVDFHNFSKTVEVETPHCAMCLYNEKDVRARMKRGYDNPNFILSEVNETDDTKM
Active calls of the source: *; . = no result shown. Shown are actives, neighbours in structure and some others; about 2.2% of the full set was active somewhere.

SMILES	PMI activator	PMI act hi M6P	Diaphorase inh	Diaphorase act	G6PDH counter	ROMK primary
O=C(CNS(=O)(=O)c1ccccc1)Nc1ccc2c(c1)OCO2	1	0.9	5	1	2	-0.14
CCN(CC)c1ccc(-c2nn3c(-c4ccccc4OC)nnc3s2)cc1	0.9	0.9	16	0.8	8	3.9*
Cc1ccc(NS(=O)(=O)c2cccc([N+](=O)[O-])c2)nc1	1	0.9	12	0.9	9	0.93
COc1ccc2cc(C(N)=O)/c(=N/NC(=O)c3ccco3)oc2c1	0.9	1	76*	0.2	-17	-0.028
CCOc1ccc(S(=O)(=O)NCCC(=O)OCC(=O)c2ccc[nH]2)cc1	1	0.9	12	0.9	2	1.3
Cc1ccc(NC(=O)CSCc2ccc(F)cc2)cc1	1	1	5	0.9	1	1.2
CN1C(=O)CC(Nc2cccc3cccc(N)c23)C1=O (centres undefined)	0.6	0.5	67*	0.3	22	-1
Cc1cc(NC(=O)c2cc3nc(C4CC4)cc(C(F)(F)F)n3n2)no1	0.9	1	18	0.8	2	.
O=C(CCN1C(=O)C2C3C=CC(C4CC34)C2C1=O)Oc1cccc2cccnc12 (centres undefined)	0.8	0.7	24	0.8	53*	-0.25
S=c1nc[nH]c2c1sc1nc(N3CCOCC3)c3c(c12)CCCC3	1.6	2*	30	0.7	14	0.72
COc1cccc(/C=C2\SC(=S)N(NC(=O)c3ccncc3)C2=O)c1	.	.	.	.	11	.
O=C(O)c1cc2nc(-c3ccccc3)cc(-c3ccccc3)n2n1	0.8	0.7	59*	0.4	23	1.1
CC(C)c1nc2sc3c(=S)nc[nH]c3c2c2c1CCC2	.	.	.	.	.	5.2*
Clc1ccc(/C(Cc2nc3ccccc3[nH]2)=N\Nc2ccccc2)cc1	1.8	3*	0	1	19	-1.3
Cc1cc(-c2csc(N)n2)c(C)n1CCC(C)C	1.6	1.9	17	0.8	6	-1.9
CCCC1(c2ccccc2)NC(=O)N(CC(=O)Nc2cc(S(=O)(=O)N3CCOCC3)ccc2Cl)C1=O (centres undefined)	1	1	14	0.9	7	-0.2
Oc1ccc(/C=N/Nc2cc(N3CCCC3)nc(N3CCCC3)n2)cc1O	0.4	0.4	62*	0.4	49	0.15
Cc1ccccc1OCC(O)Cn1c2ccccc2c2ccccc21 (centres undefined)	0.8	0.9	24	0.8	-4	.
COc1cccc(CNc2ccc(N3CCC(C)CC3)cc2)c1OC	0.3	0.4	63*	0.4	3	.
O=[N+]([O-])c1c(NCCO)cc(N2CCCCC2)c2nonc12	0.4	0.4	52*	0.5	26	-0.24
COc1cc(Cl)ccc1NC(=S)N(CCCN1CCOCC1)Cc1cn(C)c2ccccc12	0.9	1.1	11	0.9	-8	-1.9
Cc1cccc(NCc2ccc(O)c3ncccc23)c1C	0.4	0.2	80*	0.2	50	0.51
S=C(N=Nc1ccccc1)NNc1ccccc1	1.8	2.7*	12	0.9	1	.
CCCN1CCCc2cc(CN)ccc21	0.5	0.5	32	0.7	54*	.
Cc1cc(-c2ccccc2C(=O)O)on1	0.9	0.9	16	0.8	10	.
SMILES	PMI activator	PMI act hi M6P	Diaphorase inh	Diaphorase act	G6PDH counter	ROMK primary
CC(Cl)C(=O)c1ccc2c(c1)CCN2C(=O)C1CC1 (centres undefined)	1.3	1.3	62*	0.4	6	.
COc1ccc(C(=O)NCc2nnc(SCC(=O)Nc3ccccc3OC)n2C)cc1	0.9	1	19	0.8	9	-0.4
CCOC(=O)c1c(C)[nH]c(-c2csc(N)n2)c1C	1.5	2*	11	0.9	-3	-0.5
O=C1c2ccccc2C(=O)c2c1oc(C(F)(F)F)c2C(=O)c1ccccc1	1.3	1.3	6	0.9	57*	.
CCOc1ccc(C(=O)C(CCC(CN(C)C)C(=O)c2ccc(OCC)cc2)CN(C)C)cc1 (centres undefined)	1	0.9	3	1	2	.
CC(=O)NC1(c2ccccc2)CCN(CC(=O)N2CCC(C)CC2)CC1	0.9	0.9	13	0.9	13	0.055
S=c1[nH]c(-c2ccccc2)cn1/N=C/c1ccccc1Br	0.9	1	46	0.5	-6	0.51
CC(=O)N1C(=S)NC(=O)/C1=C1/C(=O)N(CC(=O)Nc2cccc(C)c2)c2ccccc21	0.6	0.7	67*	0.3	3	0.9
O=C1CC(=C(c2ccccc2)c2ccccc2)C(=O)N1CCCN1CCN(c2cccc(Cl)c2)CC1	0.9	0.9	7	0.9	-22	0.94
COc1ccc(/C=N/NC(=O)c2ccc(NC(=O)c3ccccc3Br)cc2)cc1	0.9	0.9	6	0.9	7	1
CCCOC(=O)c1c(NC(=O)C2C3C=CC(C3)C2C(=O)O)sc2c1CCC(C)C2 (centres undefined)	0.7	0.9	13	0.9	6	3.5*
CCCSc1nnc(NC(=O)Nc2ccccc2)s1	0.9	1	5	1	-10	0.72
CC1=NN(c2ccc(S(=O)(=O)O)cc2Cl)C(=O)C1	1.4	2*	26	0.7	8	0.36
CC1=C/C(=C\c2ccc(Br)o2)C(=O)O1	1.1	1.1	17	0.8	-15	.
O=C(/C=C/c1ccccc1)NC(=S)NNC(=O)c1ccco1	1.1	1.1	52*	0.5	2	-0.26
CSCc1nc2scc(-c3ccccc3)c2c(=O)[nH]1	1.3	1.2	0	1	11	0.011
CC1(C)CC2(CC(c3ccccc3F)c3ccc(O)c(O)c3O2)NC(=S)N1 (centres undefined)	0.3	0.5	68*	0.3	29	-0.051
O=C1CSC(c2ccccc2[N+](=O)[O-])N1CCc1ccccc1 (centres undefined)	1	1	13	0.9	10	0.45
CC(=O)NC(c1cccs1)c1cc([N+](=O)[O-])c2cccnc2c1O (centres undefined)	0.9	0.6	44	0.6	61*	.
O=C(NCc1ccco1)c1sc(=S)n2c1[nH]c(=O)c1ccccc12	0.9	0.9	67*	0.3	6	-3.7*
O=C(O)c1ccccc1NN=C1CCCCC1	1.7	2.5*	19	0.8	10	.
O=S(=O)(O)c1nc2ccccc2[nH]1	.	.	.	.	.	0.62
C/C(=N/NC(=O)c1cc(O)c(O)c(O)c1)c1ccc([N+](=O)[O-])cc1	0.4	0.7	75*	0.2	9	0.36
COc1ccc(/C(C)=N/Nc2cccc(C(=O)O)c2)cc1OC	1.6	2.5*	12	0.9	12	0.71
